Measurements as given in the M2OR odorant receptor database.
Positions count from the first letter of the chain named.

Molecular target: T1, OR2W3 (Homo sapiens) (UniProt Q7Z3T1)
T1 sequence (whole entry): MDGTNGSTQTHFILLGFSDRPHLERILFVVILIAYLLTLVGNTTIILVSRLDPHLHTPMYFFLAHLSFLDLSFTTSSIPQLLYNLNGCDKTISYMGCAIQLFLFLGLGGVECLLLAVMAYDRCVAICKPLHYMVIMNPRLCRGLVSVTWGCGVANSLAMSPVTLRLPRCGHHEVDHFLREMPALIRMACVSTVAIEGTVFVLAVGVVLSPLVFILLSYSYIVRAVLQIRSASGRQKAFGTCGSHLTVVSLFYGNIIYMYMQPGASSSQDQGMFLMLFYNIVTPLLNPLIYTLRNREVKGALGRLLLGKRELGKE
Details: stereoisomer not certain
Summary of the method: (§1)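 Assay methods differ from source to source, frequently being transient luciferase assays in mammalian cell lines. For each receptor–molecule pair, the label responsive (active) applies when the original authors judged the measured signal statistically different from baseline, and non-responsive (inactive) applies otherwise.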

| Compound | odorant receptor agonist call |
| --- | --- |
| CCCCCCCCCCCC(=O)O | inactive |
| CCCCCCC=CCCC=O | inactive |
| CC1=C(O)C(=O)OC1C (stereo not drawn) | inactive |
| CC1CCCCCCCCCCCCC(=O)C1 (stereo not drawn) | inactive |
| CCC1OC(=O)C(O)=C1C (stereo not drawn) | inactive |
| CCCCC(S)C(C)CO (stereo not drawn) | inactive |
| CC1=C(O)C(=O)C(C)O1 (stereo not drawn) | inactive |
| CC(CO)CS (stereo not drawn) | inactive |
| CCCC(S)CCOC(C)=O (stereo not drawn) | inactive |
| CC(=O)c1c(C)c([N+](=O)[O-])c(C(C)(C)C)c([N+](=O)[O-])c1C | inactive |
| CCC(S)C(C)CO (stereo not drawn) | inactive |
| CC1=NC(C)C(C)S1 (stereo not drawn) | inactive |
| Cc1cnc(C)c(C)n1 | inactive |
| CCCCCC(S)C(C)CO (stereo not drawn) | inactive |
| CC(C=O)Cc1ccc(C(C)(C)C)cc1 (stereo not drawn) | inactive |
| CCCCCC(=O)C(C)C(C)=O (stereo not drawn) | inactive |
| CCCCCCCCCCCCCCCCCC(=O)OC | inactive |
| CCC1OC(C)=C(O)C1=O (stereo not drawn) | inactive |

Molecular target: T2, OR2W5P (Homo sapiens) (UniProt A6NFC9)
T2 sequence (whole entry): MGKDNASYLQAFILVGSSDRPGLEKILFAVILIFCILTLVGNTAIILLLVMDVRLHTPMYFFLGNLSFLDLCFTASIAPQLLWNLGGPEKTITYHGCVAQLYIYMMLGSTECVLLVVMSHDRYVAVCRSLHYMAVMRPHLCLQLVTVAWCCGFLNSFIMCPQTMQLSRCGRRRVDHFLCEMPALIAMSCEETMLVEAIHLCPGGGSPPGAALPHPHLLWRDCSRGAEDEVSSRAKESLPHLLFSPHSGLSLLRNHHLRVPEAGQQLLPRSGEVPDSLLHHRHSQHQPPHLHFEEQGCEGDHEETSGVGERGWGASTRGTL
Details: stereoisomer not certain
Summary of the method: as §1

| Compound | odorant receptor agonist call |
| --- | --- |
| CCCCCCC=CCCC=O | inactive |
| CC1=C(O)C(=O)OC1C (stereo not drawn) | inactive |
| CCC1OC(=O)C(O)=C1C (stereo not drawn) | inactive |
| CCCCC(S)C(C)CO (stereo not drawn) | inactive |
| CC1=C(O)C(=O)C(C)O1 (stereo not drawn) | inactive |
| CC(CO)CS (stereo not drawn) | inactive |
| CCCC(S)CCOC(C)=O (stereo not drawn) | inactive |
| CCC(S)C(C)CO (stereo not drawn) | inactive |
| CC1=NC(C)C(C)S1 (stereo not drawn) | inactive |
| Cc1cnc(C)c(C)n1 | inactive |
| CCCCCC(S)C(C)CO (stereo not drawn) | inactive |
| CCCCCC(=O)C(C)C(C)=O (stereo not drawn) | inactive |
| CCC1OC(C)=C(O)C1=O (stereo not drawn) | inactive |

Molecular target: T3, OR2Y1 (Homo sapiens) (UniProt Q8NGV0)
T3 sequence (whole entry): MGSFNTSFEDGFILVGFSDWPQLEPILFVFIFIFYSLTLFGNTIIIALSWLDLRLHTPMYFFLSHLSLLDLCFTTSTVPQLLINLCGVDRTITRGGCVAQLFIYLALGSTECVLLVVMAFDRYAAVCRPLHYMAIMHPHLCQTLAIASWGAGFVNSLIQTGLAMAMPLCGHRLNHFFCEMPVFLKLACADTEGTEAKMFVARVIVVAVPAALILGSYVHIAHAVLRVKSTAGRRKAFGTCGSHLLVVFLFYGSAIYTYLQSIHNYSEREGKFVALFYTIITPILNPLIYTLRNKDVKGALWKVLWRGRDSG
Details: stereoisomer not certain
Summary of the method: as §1

| Compound | odorant receptor agonist call |
| --- | --- |
| CCCCCCC=CCCC=O | inactive |
| CC1=C(O)C(=O)OC1C (stereo not drawn) | inactive |
| CC1CCCCCCCCCCCCC(=O)C1 (stereo not drawn) | inactive |
| CCC1OC(=O)C(O)=C1C (stereo not drawn) | inactive |
| CCCCC(S)C(C)CO (stereo not drawn) | inactive |
| CC1=C(O)C(=O)C(C)O1 (stereo not drawn) | inactive |
| CC(CO)CS (stereo not drawn) | inactive |
| CCCC(S)CCOC(C)=O (stereo not drawn) | inactive |
| CC(=O)c1c(C)c([N+](=O)[O-])c(C(C)(C)C)c([N+](=O)[O-])c1C | inactive |
| CCC(S)C(C)CO (stereo not drawn) | inactive |
| CC1=NC(C)C(C)S1 (stereo not drawn) | inactive |
| Cc1cnc(C)c(C)n1 | inactive |
| CCCCCC(S)C(C)CO (stereo not drawn) | inactive |
| CCCCCC(=O)C(C)C(C)=O (stereo not drawn) | inactive |
| CCC1OC(C)=C(O)C1=O (stereo not drawn) | inactive |

Test system: T4, OR2Y1
T4 sequence (whole entry): T3 sequence (whole entry) with V200L
Details: stereoisomer not certain
Summary of the method: as §1

| Compound | odorant receptor agonist call |
| --- | --- |
| CCCCCCC=CCCC=O | inactive |
| CC1=C(O)C(=O)OC1C (stereo not drawn) | inactive |
| CCC1OC(=O)C(O)=C1C (stereo not drawn) | inactive |
| CC1=C(O)C(=O)C(C)O1 (stereo not drawn) | inactive |
| CCCC(S)CCOC(C)=O (stereo not drawn) | inactive |
| CC1=NC(C)C(C)S1 (stereo not drawn) | inactive |
| Cc1cnc(C)c(C)n1 | inactive |
| CCC1OC(C)=C(O)C1=O (stereo not drawn) | inactive |

Molecular target: T5, OR2Z1 (Homo sapiens) (UniProt Q8NG97)
T5 sequence (whole entry): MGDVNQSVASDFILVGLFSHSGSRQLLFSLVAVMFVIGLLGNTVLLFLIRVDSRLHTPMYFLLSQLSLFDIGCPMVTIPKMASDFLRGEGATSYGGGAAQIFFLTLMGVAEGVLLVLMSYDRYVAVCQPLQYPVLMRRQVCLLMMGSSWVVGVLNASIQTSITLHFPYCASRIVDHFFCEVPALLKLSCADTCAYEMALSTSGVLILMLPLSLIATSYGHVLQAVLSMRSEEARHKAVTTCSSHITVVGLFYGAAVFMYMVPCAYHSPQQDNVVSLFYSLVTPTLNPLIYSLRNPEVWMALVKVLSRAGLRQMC
Details: stereoisomer not certain
Summary of the method: as §1

| Compound | odorant receptor agonist call |
| --- | --- |
| CCCCCCC=CCCC=O | inactive |
| CC1=C(O)C(=O)OC1C (stereo not drawn) | inactive |
| CC1CCCCCCCCCCCCC(=O)C1 (stereo not drawn) | inactive |
| CCC1OC(=O)C(O)=C1C (stereo not drawn) | inactive |
| CCCCC(S)C(C)CO (stereo not drawn) | inactive |
| CC1=C(O)C(=O)C(C)O1 (stereo not drawn) | inactive |
| CC(CO)CS (stereo not drawn) | inactive |
| CCCC(S)CCOC(C)=O (stereo not drawn) | inactive |
| CC(=O)c1c(C)c([N+](=O)[O-])c(C(C)(C)C)c([N+](=O)[O-])c1C | inactive |
| CCC(S)C(C)CO (stereo not drawn) | inactive |
| CC1=NC(C)C(C)S1 (stereo not drawn) | inactive |
| Cc1cnc(C)c(C)n1 | inactive |
| CCCCCC(S)C(C)CO (stereo not drawn) | inactive |
| CCCCCC(=O)C(C)C(C)=O (stereo not drawn) | inactive |
| CCC1OC(C)=C(O)C1=O (stereo not drawn) | inactive |

Molecular target: T6, OR3A1 (Homo sapiens) (UniProt P47881)
T6 sequence (whole entry): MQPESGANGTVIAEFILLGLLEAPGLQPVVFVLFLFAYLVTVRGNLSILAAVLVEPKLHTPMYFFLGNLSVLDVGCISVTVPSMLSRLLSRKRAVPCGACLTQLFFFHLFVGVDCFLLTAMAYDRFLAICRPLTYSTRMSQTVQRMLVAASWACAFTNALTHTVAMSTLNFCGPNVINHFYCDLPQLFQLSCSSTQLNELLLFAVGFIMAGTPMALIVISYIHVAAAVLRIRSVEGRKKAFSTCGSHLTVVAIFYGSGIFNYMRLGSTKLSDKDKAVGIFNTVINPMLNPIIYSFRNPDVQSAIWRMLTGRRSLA
Details: stereoisomer not certain
Summary of the method: as §1

| Compound | odorant receptor agonist call |
| --- | --- |
| CC(CC=O)c1ccccc1 (stereo not drawn) | active |
| CCC(O)c1ccccc1 (stereo not drawn) | inactive |
| CC(C=O)Cc1ccccc1 (stereo not drawn) | active |
| CC(=O)CCc1ccc(O)cc1 | inactive |
| CCCCCCC=CCCC=O | inactive |
| O=CCCc1ccccc1 | inactive |
| CCCCCCCCCC(C)C=O (stereo not drawn) | inactive |
| CC1=C(O)C(=O)OC1C (stereo not drawn) | inactive |
| CC1CCCCCCCCCCCCC(=O)C1 (stereo not drawn) | inactive |
| CCC1OC(=O)C(O)=C1C (stereo not drawn) | inactive |
| CC(CC=O)CCc1ccccc1 (stereo not drawn) | active |
| CC(C)CC=O | inactive |
| COc1ccc(CC(C)C=O)cc1 (stereo not drawn) | active |
| CCCCC(S)C(C)CO (stereo not drawn) | inactive |
| CC1=C(O)C(=O)C(C)O1 (stereo not drawn) | inactive |
| CC(CO)CS (stereo not drawn) | inactive |
| CCCC(S)CCOC(C)=O (stereo not drawn) | inactive |

| Compound | odorant receptor agonist call |
| --- | --- |
| CC(C=O)=Cc1ccccc1 | inactive |
| CC(=O)c1c(C)c([N+](=O)[O-])c(C(C)(C)C)c([N+](=O)[O-])c1C | inactive |
| CCC(S)C(C)CO (stereo not drawn) | inactive |
| CC1=NC(C)C(C)S1 (stereo not drawn) | inactive |
| COc1ccc(COC=O)cc1 | inactive |
| Cc1ccc(CC(C)C=O)cc1 (stereo not drawn) | active |
| OCC=Cc1ccccc1 | inactive |
| Cc1cnc(C)c(C)n1 | inactive |
| CC1=CC(=O)CC(C(C)C)C1 (stereo not drawn) | active |
| CCCCCC(S)C(C)CO (stereo not drawn) | inactive |
| CCCCCCCC(=O)OCCCCCC | inactive |
| CC(C=O)Cc1ccc(C(C)(C)C)cc1 (stereo not drawn) | active |
| OCCc1ccccc1 | inactive |
| CC(=O)OCc1ccc2c(c1)OCO2 | inactive |
| CCCCCC(=O)C(C)C(C)=O (stereo not drawn) | inactive |
| CCC1OC(C)=C(O)C1=O (stereo not drawn) | inactive |
| CCCCCC1=C(C)CCC1=O | active |
